The target in data set [1] is Mitogen-activated protein kinase 14 (Homo sapiens) (UniProt Q16539). Kind of data set: Inhibition of SAPK2a/p38 at 10 uM. The method, boiled down:
(§1)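 Kinase panel run at Upstate (Dundee). Each compound was tested at 10 µM against each enzyme and reported as % inhibition.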

Data set [2] addresses Ribosomal protein S6 kinase alpha-1 (Homo sapiens) (UniProt Q15418). Nature of the data set: Inhibition of MAPKAP-K1a at 10 uM. The method, boiled down: as §1
Data set [3] has as its target Mitogen-activated protein kinase 8 (Homo sapiens) (UniProt P45983). Nature of the data set: Inhibition of JNK/SAPK1c at 10 uM. The method, boiled down:
as §1

In data set [4] the test system is Malme-3M. Kind of data set: Inhibition of basal ERK phosphorylation in Malme-3M cells. The class given is functional, Homo sapiens.
The subject of data set [5] is Malme-3M. Kind of data set: Inhibition of cellular viability of Malme-3M cells. The class given is functional, Homo sapiens.
Data set [6] can be described thus: Clearance in presence of human hepatocytes. It is filed as ADME, cell-based, Liver, Hepatocyte. The method, boiled down: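 Human hepatocytes (fresh or cryopreserved) diluted to 2 x 10⁶ viable cells/mL in supplemented Krebs-Henseleit buffer pH 7.3, mixed 1:1 with 2 µM compound working solution. Incubated at 37 °C, 5% CO₂, duplicates, one plate per timepoint. Quenched with labetalol internal standard and centrifuged; compound remaining measured by LC-MS/MS (ESI+, MRM).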

The nature of data set [7]: Aqueous solubility at pH 6.5. The class given is physicochemical. The method in brief:
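Thermodynamic shake-flask method: crystalline solid (0.5 mg, crystallinity confirmed by polarizing microscopy) in 0.5 mL 10 mM potassium phosphate, pH 6.5, swirled 24 h at room temperature. Filtered aliquots were quantified by HPLC-PDA against a calibration curve.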

Data set [8] is described as follows: Volume of distribution in rat. It is filed as ADME, organism-based. To be noted: Sprague-Dawley, in vivo, read-out: Vdss. The method, boiled down: (§2)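 Male Sprague Dawley rats (6-10 weeks) received IV 1 mg/kg (10% DMSO/90% saline) and PO 10 mg/kg (1% CMC/0.5% Tween 80). Serial tail-vein plasma was taken up to 24 h (IV) or 72 h (PO) and analysed by LC/MS/MS (9 ng/mL to 20 µg/mL). Parameters were calculated non-compartmentally.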

Data set [9] has as its system Rattus norvegicus. Nature of the data set: AUC in rat at 1 mg/kg, iv. It is filed as ADME, organism-based, Sprague-Dawley, Plasma. Set-up: dose 1 mg/kg, route intravenous. The following applies: in vivo. The method in brief: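 Male Sprague Dawley rats (6-10 weeks), fed ad lib, dosed IV at 1 mg/kg (1 mg/mL in 10% DMSO/90% normal saline, 1 mL/kg). Tail-vein EDTA blood sampled 1, 5, 15, 30 min and 1, 2, 4, 8, 12, 24 h. Plasma analysed by LC/MS/MS after methanol protein precipitation, range 9 ng/mL to 20 µg/mL. Parameters derived by non-compartmental analysis.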

Data set [10] relates to Rattus norvegicus. Kind of data set: AUC in rat at 10 mg/kg, po. It is filed as ADME, organism-based, Sprague-Dawley, Plasma. On the set-up: dose 10 mg/kg, route oral. To be noted: in vivo. The method in brief: (§3)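 Male Sprague Dawley rats (6-10 weeks) were given 10 mg/kg by oral gavage (2 mg/mL in 1% CMC/0.5% Tween 80, 5 mL/kg). Tail-vein EDTA blood was drawn at 15 and 30 min and 1, 2, 4, 8, 12, 24, 48, 72 h. Plasma was quantified by LC/MS/MS after methanol precipitation. Parameters came from non-compartmental analysis.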

Data set [11] is described as follows: Half life in rat at 10 mg/kg, po. Set-up: dose 10 mg/kg, route oral. To be noted: Sprague-Dawley, in vivo. It is filed as ADME, organism-based. The method, boiled down: as §3
A short description of data set [12]: Oral bioavailability in rat. The class given is ADME, organism-based. The following applies: Sprague-Dawley, in vivo. The method, boiled down: as §2
For data set [13], the system named is HT-29. Nature of the data set: Inhibition of ERK phosphorylation in HT29 tumor bearing NCr-nu/nu mice after 4 hrs at 10 mg/kg, po. It is filed as functional. The following applies: Mus musculus, HT-29, 4 h.
For data set [14], the target named is AMP-activated protein kinase, AMPK (Homo sapiens) (UniProt P54646+O43741+P54619+Q9UGJ0+Q9Y478+Q13131+Q9UGI9). Nature of the data set: Inhibition of AMPK at 10 uM. The class given is protein-complex assay. The method in brief:
as §1

Data set [15] has as its target Tyrosine-protein kinase Lck (Homo sapiens) (UniProt P06239). Kind of data set: Inhibition of LCK at 10 uM. The method in brief: as §1
Data set [16] concerns the target Dual specificity tyrosine-phosphorylation-regulated kinase 1A (Homo sapiens) (UniProt Q13627). Kind of data set: Inhibition of DYRK1a at 10 uM. The method in brief: as §1
Data set [17] concerns the target T1, MAP kinase-activated protein kinase 5 (Homo sapiens) (UniProt Q8IW41).
T1 sequence (whole entry): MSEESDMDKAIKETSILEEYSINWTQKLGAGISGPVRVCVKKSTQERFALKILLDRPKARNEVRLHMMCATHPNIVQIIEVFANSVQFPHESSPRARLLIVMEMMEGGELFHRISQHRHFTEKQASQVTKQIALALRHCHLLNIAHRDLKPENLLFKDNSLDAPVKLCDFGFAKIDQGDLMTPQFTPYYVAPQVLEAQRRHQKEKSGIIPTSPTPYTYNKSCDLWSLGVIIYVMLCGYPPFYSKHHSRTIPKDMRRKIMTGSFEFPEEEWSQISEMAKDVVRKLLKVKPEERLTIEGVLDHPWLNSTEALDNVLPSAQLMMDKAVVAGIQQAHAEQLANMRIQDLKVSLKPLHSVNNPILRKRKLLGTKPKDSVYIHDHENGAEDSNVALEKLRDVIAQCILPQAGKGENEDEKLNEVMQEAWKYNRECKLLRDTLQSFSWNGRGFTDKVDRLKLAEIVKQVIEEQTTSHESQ
Kind of data set: Inhibition of PRAK at 10 uM. The method in brief: as §1

Data set [18] deals with T2, Lymphokine-activated killer T-cell-originated protein kinase (Homo sapiens) (UniProt Q96KB5).
T2 sequence (whole entry): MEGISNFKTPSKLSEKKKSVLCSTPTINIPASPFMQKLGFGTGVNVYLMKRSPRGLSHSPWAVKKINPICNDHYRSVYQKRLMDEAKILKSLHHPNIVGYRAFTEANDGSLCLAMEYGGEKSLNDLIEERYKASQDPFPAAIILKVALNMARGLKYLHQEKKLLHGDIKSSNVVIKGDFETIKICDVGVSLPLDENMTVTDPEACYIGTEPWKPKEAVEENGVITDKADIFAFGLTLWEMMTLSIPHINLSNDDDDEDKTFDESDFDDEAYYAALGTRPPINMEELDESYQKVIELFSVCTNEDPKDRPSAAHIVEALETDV
Kind of data set: Inhibition of PBK at 10 uM. The method, boiled down: as §1

Data set [19] concerns the target Ribosomal protein S6 kinase (P70S6K) (Homo sapiens) (UniProt Q9UBS0+P23443). Nature of the data set: Inhibition of p70 S6K at 10 uM. It is filed as protein-complex assay. The method, boiled down: as §1
The target in data set [20] is Glycogen synthase kinase-3 beta (Homo sapiens) (UniProt P49841). Kind of data set: Inhibition of GSK3b at 10 uM. The method, boiled down:
as §1

Values after ≈ are worked out from the molar mass of the structure shown. Some results are limits rather than exact numbers.

Sequence of Glycogen synthase kinase-3 beta (Homo sapiens) (P49841 whole entry, looked up): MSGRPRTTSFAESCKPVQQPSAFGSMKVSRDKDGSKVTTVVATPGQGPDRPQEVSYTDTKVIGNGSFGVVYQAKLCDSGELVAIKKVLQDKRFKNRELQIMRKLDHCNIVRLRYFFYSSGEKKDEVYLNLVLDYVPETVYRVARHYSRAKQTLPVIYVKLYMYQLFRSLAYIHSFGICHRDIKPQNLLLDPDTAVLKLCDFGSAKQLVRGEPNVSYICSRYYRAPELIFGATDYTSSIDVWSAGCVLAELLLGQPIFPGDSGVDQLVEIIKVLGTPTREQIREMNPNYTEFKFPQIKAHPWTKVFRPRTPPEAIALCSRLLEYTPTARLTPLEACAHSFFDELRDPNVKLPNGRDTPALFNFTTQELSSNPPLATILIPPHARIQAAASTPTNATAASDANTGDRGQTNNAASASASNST
Sequence of Mitogen-activated protein kinase 8 (Homo sapiens) (P45983 whole entry): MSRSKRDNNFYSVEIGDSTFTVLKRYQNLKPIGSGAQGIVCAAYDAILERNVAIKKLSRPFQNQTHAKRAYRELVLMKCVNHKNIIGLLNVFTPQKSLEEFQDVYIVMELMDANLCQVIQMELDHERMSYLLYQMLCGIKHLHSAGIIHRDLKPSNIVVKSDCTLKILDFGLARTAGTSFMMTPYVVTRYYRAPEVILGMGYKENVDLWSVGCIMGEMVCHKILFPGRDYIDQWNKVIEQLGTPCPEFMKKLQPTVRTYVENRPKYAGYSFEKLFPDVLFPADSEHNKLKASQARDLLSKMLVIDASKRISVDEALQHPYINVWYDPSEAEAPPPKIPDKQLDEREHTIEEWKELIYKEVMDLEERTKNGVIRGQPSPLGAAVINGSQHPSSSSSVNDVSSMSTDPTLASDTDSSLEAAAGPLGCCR
Sequence of Mitogen-activated protein kinase 14 (Homo sapiens) (Q16539 whole entry): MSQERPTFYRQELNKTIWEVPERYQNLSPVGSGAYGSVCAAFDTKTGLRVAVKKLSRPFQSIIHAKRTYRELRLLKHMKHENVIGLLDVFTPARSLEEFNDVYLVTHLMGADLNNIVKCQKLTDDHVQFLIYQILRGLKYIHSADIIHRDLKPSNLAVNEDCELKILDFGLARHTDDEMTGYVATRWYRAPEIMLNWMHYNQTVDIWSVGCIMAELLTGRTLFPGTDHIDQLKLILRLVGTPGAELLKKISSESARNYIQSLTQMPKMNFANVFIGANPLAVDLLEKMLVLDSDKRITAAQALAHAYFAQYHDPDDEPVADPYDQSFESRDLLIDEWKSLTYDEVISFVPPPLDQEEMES
Sequence of Ribosomal protein S6 kinase alpha-1 (Homo sapiens) (Q15418 whole entry): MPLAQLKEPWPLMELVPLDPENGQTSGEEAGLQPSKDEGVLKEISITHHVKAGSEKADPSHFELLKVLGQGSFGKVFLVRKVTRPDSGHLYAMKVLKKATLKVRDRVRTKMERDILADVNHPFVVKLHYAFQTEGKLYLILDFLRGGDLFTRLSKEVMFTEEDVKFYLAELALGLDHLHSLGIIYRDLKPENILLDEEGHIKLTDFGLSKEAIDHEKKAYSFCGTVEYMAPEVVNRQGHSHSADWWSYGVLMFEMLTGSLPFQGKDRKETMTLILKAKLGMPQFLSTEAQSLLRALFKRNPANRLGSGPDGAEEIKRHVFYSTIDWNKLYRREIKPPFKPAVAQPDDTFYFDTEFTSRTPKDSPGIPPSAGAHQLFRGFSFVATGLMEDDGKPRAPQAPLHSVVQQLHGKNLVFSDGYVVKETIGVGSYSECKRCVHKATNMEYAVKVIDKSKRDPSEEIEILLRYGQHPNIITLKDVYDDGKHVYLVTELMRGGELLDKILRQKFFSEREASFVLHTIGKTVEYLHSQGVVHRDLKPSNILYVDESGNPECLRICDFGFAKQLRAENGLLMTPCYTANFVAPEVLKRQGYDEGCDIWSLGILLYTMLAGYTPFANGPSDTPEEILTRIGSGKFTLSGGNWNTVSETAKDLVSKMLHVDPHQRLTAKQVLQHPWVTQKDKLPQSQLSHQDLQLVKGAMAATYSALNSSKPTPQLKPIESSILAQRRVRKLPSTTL
Sequence of Tyrosine-protein kinase Lck (Homo sapiens) (P06239 2-509 limits assumed): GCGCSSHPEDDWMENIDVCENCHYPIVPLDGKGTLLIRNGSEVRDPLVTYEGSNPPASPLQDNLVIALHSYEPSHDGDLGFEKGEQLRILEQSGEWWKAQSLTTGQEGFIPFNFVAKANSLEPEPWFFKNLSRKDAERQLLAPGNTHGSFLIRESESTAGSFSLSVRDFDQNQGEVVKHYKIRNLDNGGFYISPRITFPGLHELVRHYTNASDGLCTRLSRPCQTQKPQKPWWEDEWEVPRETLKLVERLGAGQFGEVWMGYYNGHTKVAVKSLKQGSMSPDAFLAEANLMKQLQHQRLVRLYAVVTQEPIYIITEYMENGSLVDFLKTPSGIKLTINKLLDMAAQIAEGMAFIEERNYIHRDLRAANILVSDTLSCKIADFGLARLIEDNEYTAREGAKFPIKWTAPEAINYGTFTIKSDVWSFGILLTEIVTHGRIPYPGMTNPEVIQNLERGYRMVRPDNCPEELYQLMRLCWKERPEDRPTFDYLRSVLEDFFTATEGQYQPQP

Regarding `Cc1c(Nc2ccc(Br)cc2F)c(C(=O)NOCCO)cn(C)c1=O`, the inhibition in data set [1] was 20%; in data set [2] it was -9%; in data set [3], 23%; in [14] it was 19%; in data set [15], 13%; in [16] it was 10%. The inhibition in data set [17] is 16%; in data set [18] it was -8%; in [19] it was 18%; in data set [20] it was 17%. Besides, the Activity in data set [4] turned out to be 2 nM; in data set [5], 11 nM. For the same compound, the CLhep predicted in data set [6] is 6 mL/min/kg. Moreover, in [7], the solubility was determined as 450 µg/mL (≈ 1090 µM). In addition, the Vd in data set [8] is 1.1 L/kg. Further, the AUC was determined as 2.26 µg·h/mL in [9] and 12 µg·h/mL in data set [10]. In [11], this compound gave a half-life of 180 min. The compound further displayed a bioavailability in data set [12] of 53%. For the same compound, the inhibition in vivo at 10 mg/kg in data set [13] is > 80%.
Take `CCONC(=O)c1cn(C)c(=O)c(C)c1Nc1ccc(Br)cc1F`: the inhibition in data set [1] is -3%; in data set [2] it was 3%; in data set [3], 23%; in data set [14], 2%; in data set [15] it was 9%; in [16], 15%. Further, the inhibition in [17] is 18%; in data set [18], 3%; in data set [19], -1%; in data set [20], 15%. The Activity in data set [4] was 10.6 nM; in data set [5] it was 118 nM. In data set [6], the CLhep predicted is 5 mL/min/kg. In data set [7], this compound displayed a solubility of 60 µg/mL (≈ 151 µM). For the same compound, the Vd in data set [8] was found to be 0.4 L/kg. Besides, the AUC in [9] worked out at 8.9 µg·h/mL; in data set [10], 75 µg·h/mL. The compound also had a half-life in [11] of 282 min. In [12], this compound showed a bioavailability of 80%. For the same compound, the inhibition in vivo at 10 mg/kg in data set [13] was > 80%.
`CONC(=O)c1cn(C)c(=O)c(C)c1Nc1ccc(Br)cc1F`: the inhibition was 3% in data set [1]; -8% in [2]; 7% in data set [3]; -4% in data set [14]; -1% in data set [15]; 2% in [16]. The inhibition in data set [17] was 9%; in data set [18], -4%; in data set [19], -2%; in data set [20], 12%. The Activity is given as 39 nM in data set [4] and 265 nM in data set [5]. Moreover, in data set [6], the CLhep predicted is 5 mL/min/kg. In addition, the solubility in data set [7] was 200 µg/mL (≈ 521 µM). Moreover, the Vd in data set [8] is 0.4 L/kg. In addition, the AUC turned out to be 11.5 µg·h/mL in [9] and 88.3 µg·h/mL in data set [10]. In data set [11], this compound showed a half-life of 282 min. Moreover, the bioavailability in data set [12] was found to be 73%. Also, in data set [13], the inhibition in vivo at 10 mg/kg is > 80%.

In general, inhibition refers to the change of the read-out against control, counted positive when it falls. In general, solubility refers to the dissolved amount per volume that the medium holds. High values mean a readily soluble substance, low ones a poorly soluble substance. Broadly, the AUC is concentration integrated over time. A high value points to high exposure. Broadly, the half-life is how long it takes for the measured level to halve. Read a high half-life as slow loss. One may read the bioavailability as the share of a dose that reaches the circulation, judged against a reference dose that is usually intravenous. Low readings indicate poor availability, high ones good availability. The inhibition in vivo is the drop in the measured response relative to a control, in per cent.

(Values after ChEMBL document CHEMBL1147738, “Potent and selective mitogen-activated protein kinase kinase (MEK) 1,2 inhibitors. 1. 4-(4-bromo-2-fluorophenylamino)-1- methylpyridin-2(1H)-ones” (J Med Chem, 2006).)
